Published values from different studies.
Protocols differ between the studies behind these lines.
Target: Ephrin type-A receptor 5 (EPHA5, Homo sapiens, UniProt P54756)

SMILES	effect on	method	concentration	remaining binding [%]
COc1cnc(Nc2cccc(S(N)(=O)=O)c2)nc1N1CCN(c2ccccc2)CC1	binding	competition with immobilised ligand	1 µM	100
CN(C)c1ncc(F)c(-c2cnn3ncccc23)n1	binding		1 µM	100
O=C(c1ccc(Nc2ncc(Cl)c(-c3cc4ccccc4s3)n2)cc1)N1CCC(N2CCCC2)CC1	binding	competition with immobilised ligand	1 µM	86
O=C(Nc1c[nH]nc1C(=O)NC1CCNCC1)c1cc(F)cc(F)c1	binding	competition with immobilised ligand	1 µM	100
O=C(c1ccc(Nc2nccc(-c3cc4ccccc4s3)n2)cc1)N1CCC(N2CCCC2)CC1	binding	competition with immobilised ligand	1 µM	100
C[C@H]1CCN(c2nccc(-c3cnn4ncccc34)n2)C1	binding		1 µM	95
Cc1nc(Cc2cccc(C(F)(F)F)c2)sc1-c1ccc(C(N)=O)nc1	cell-free assay	competition with immobilised ligand	1 µM	100
N[C@H]1CCN(c2nccc(-c3cnn4ncccc34)n2)C1	binding		1 µM	100
CCC(=N\O)/C(C)=C/c1ccc(F)cc1	cell-free assay	competition with immobilised ligand	1 µM	64
COc1cnc(Nc2cccc(S(N)(=O)=O)c2)nc1N1CCN(c2ccccc2)C(=O)C1	binding	competition with immobilised ligand	1 µM	100
c1cnn2ncc(-c3ccnc(N4CCC45COC5)n3)c2c1	binding		1 µM	99
O=C(NCCCN1CCOCC1)c1ccc(Nc2nccc(-c3cc4ccccc4s3)n2)cc1	binding	competition with immobilised ligand	1 µM	88
Cc1cc(C)c(-n2ccn3nc(-c4cccnc4)cc23)cc1NC(=O)c1cc(C#N)cc(S(F)(F)(F)(F)F)c1	cell-free assay	competition with immobilised ligand	0.1 µM	92.4
CCN1CCN(Cc2ccc(C(=O)Nc3ccc(C)c(Oc4ccc5c(c4)CC(=O)N5)c3)cc2C(F)(F)F)CC1	binding	competition with immobilised ligand	1 µM	100
C[C@H](c1cccc(C#N)c1)n1cc(Cl)cc(C(N)=O)c1=N	cell-free assay	competition with immobilised ligand	1 µM	96
c1cncc(-c2cccc(Nc3nccc(NC4CCCCC4)n3)c2)c1	binding	competition with immobilised ligand	10 µM	100
Cc1cnn2ncc(-c3ccnc(N(C)C)n3)c2c1	binding		1 µM	100
O=C(Nc1cnc(Oc2ccc(F)cc2)nc1)N1CCc2ncccc2[C@@H]1c1ccc(F)cc1	cell-free assay	competition with immobilised ligand	1 µM	100
F[C@@H]1CCN(c2nccc(-c3cnn4ncccc34)n2)C1	binding		1 µM	100
C[C@@]1(Cc2ccc(C#N)cc2)C(=O)N(c2cc(Cl)cc(Cl)c2)c2ncc(C(=O)NC3(c4nc(C5CCC5)no4)CC3)n21	cell-free assay	competition with immobilised ligand	1 µM	100
